The text below walks through data of ChEMBL document CHEMBL4513216, “Probing the Open Global Health Chemical Diversity Library for Multistage-Active Starting Points for Next-Generation Antimalarials” (ACS Infect Dis, 2020).

The nature of this series: Toxicity liver stage against HepG2, at 10uM. The format is cell-based. To be noted: human, HepG2-A16-CD81EGFP cells; read-out: INHIBITION
The arrangement: test concentration 10 uM, cell line HepG2-A16-CD81EGFP. In short, it runs like this:
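Uninfected HepG2-A16-CD81EGFP cells, 3 × 10^3 per well, 1536-well, plated on prespotted compound at 10 μM final, parasite-free screening media added to match infected plates; puromycin 10 μM positive, DMSO 0.5% negative; run in parallel with 48 h PbLuc assay at 37 °C, 5% CO2; viability by CellTiter-Glo luminescence, normalized to controls.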
Turning to `CC(=O)c1ccc(S(=O)(=O)N2CCOC(Cn3ccnc3)C2)cc1` (centres undefined), the cytotoxicity at 10 µM was found to be 6.58%.

In the case of `O=C(NC[C@H]1OC[C@@H](NCc2ccccn2)[C@@H]1O)c1ccncc1`, the cytotoxicity at 10 µM is -9.77%.

On to `O=C(NC[C@H]1OC[C@@H](NC2CCCC2)[C@@H]1O)C1CCCC1`, for which the cytotoxicity at 10 µM is -2.15%.

With `CC(C)N1CC[C@H](c2nc3ccc(C(F)(F)F)cc3[nH]2)C1`, the cytotoxicity at 10 µM is -2.07%.

As to `CO[C@@H]1CN(c2ccccc2)S(=O)(=O)[C@@]12CCNC2`, the cytotoxicity at 10 µM was -2.64%.

Consider `CC[C@H](C)[C@H](NC(=O)c1cccc(-n2cnnn2)c1)C(=O)OC`, for which the cytotoxicity at 10 µM came out at 7.98%.

`CCc1c(C)sc2nc3n(CCN(C)C)nc(SC)n3c(=O)c12`: the cytotoxicity at 10 µM came to 2.26%.

With `CNC(=O)c1nc(CC(=O)Nc2ccc3cc[nH]c3c2)no1`, the cytotoxicity at 10 µM came to 7.98%.

For the molecule `Cc1cc(C(O)CCNC(=O)COc2ccccc2F)c(C)o1` (centres undefined), the cytotoxicity at 10 µM was 0.931%.

Consider `CCC(=O)NCc1cc(C2CC2)n(C2CCCC2)n1`, for which the cytotoxicity at 10 µM was -4.36%.

As to `Cn1cc(CN2CCc3ncnc(N4CCCC4)c3CC2)cn1`, the cytotoxicity at 10 µM was -0.818%.

`Cn1cccc1C(=O)N1C[C@@H]2CCCO[C@@H]2[C@H](N2CCOCC2)C1`: the cytotoxicity at 10 µM is -1.19%.

`Cc1noc(C)c1CN1C[C@@H]2CN(C(=O)c3cscn3)C[C@@H]2C1`: the cytotoxicity at 10 µM was -3.09%.

Regarding `OCCNc1nc(NCc2cccnc2)nc2nccnc12`, the cytotoxicity at 10 µM was -3.55%.

In the case of `COCC(=O)N1CC[C@@H]2CN(Cc3cccc(Cl)c3)S(=O)(=O)[C@@H]2CC1`, the cytotoxicity at 10 µM is -3.07%.

Regarding `Cc1cc(C(=O)Nc2cnn(CC(F)(F)F)c2)nc(N2CCOCC2)n1`, the cytotoxicity at 10 µM is -2.02%.

For the molecule `Cc1cc(C)nc(Nc2nccnc2C2CCCN(C(C)C)C2)n1` (centres undefined), the cytotoxicity at 10 µM is -6.15%.

Consider `Cc1nc2c(c(=O)[nH]1)CN(Cc1ccc3c(c1)CCCN3C)CC2`, for which the cytotoxicity at 10 µM is -3.55%.

In the case of `Cc1ccc(-c2nc(C3CCN(C(=O)c4cnn(C)c4)CC3)no2)cn1`, the cytotoxicity at 10 µM was -1.55%.

On to `CNC(=O)C1(CCCc2ccccn2)CN(Cc2scnc2C)C1`, for which the cytotoxicity at 10 µM was 18%.

Consider `Cc1cc(C)n(CC(=O)N2CCCC(c3cc4cccnc4[nH]3)C2)n1` (centres undefined), for which the cytotoxicity at 10 µM amounted to 8.3%.

`Cn1c(=O)cc(C(=O)NC(Cc2ccsc2)c2cccnc2)[nH]c1=O` (centres undefined): the cytotoxicity at 10 µM was 0.913%.

As to `COCCn1cnnc1C1CCCN(c2cnccn2)C1` (centres undefined), the cytotoxicity at 10 µM is -2.22%.

As to `CCS(=O)(=O)N1CCc2nc(C3CCN(C(=O)C4CC4)C3)nc(O)c2C1` (centres undefined), the cytotoxicity at 10 µM is -25.9%.

`Cc1nc(O)c2nnn(C[C@H]3CCCN3C(=O)C3CCCC3)c2n1`: the cytotoxicity at 10 µM was -26.9%.

Consider `Cc1cnn(CC2CCN(CC(O)CN3CCC(C)CC3)CC2)c1` (centres undefined), for which the cytotoxicity at 10 µM turned out to be 5.11%.

On to `CC(c1ccccc1Cl)N(C(=O)CSCC(N)=O)C1CC1` (centres undefined), for which the cytotoxicity at 10 µM was -36.3%.

As to `Cc1ccc(C2CN(CCS(=O)(=O)C(C)C)CCO2)c(C)c1` (centres undefined), the cytotoxicity at 10 µM came to 8.25%.

Consider `CC(NC(=O)NCCCO)c1ccc(-c2ccncc2)cc1` (centres undefined), for which the cytotoxicity at 10 µM was 6.93%.

As for `CCc1noc(C(C)N2CCN(Cc3cnc(C)cn3)CC2)n1` (centres undefined), the cytotoxicity at 10 µM is -8.54%.

As for `O=C(c1cccnc1-n1cncn1)N1CCN(CC(F)(F)F)CC1`, the cytotoxicity at 10 µM was 4.39%.

As for `CCc1nc2n(n1)CC(NCc1cnc(N(CC)CC)s1)CC2` (centres undefined), the cytotoxicity at 10 µM is 7.39%.

Take `Cc1cc(CSC2CCCN(c3cnn(C)c3)C2=O)no1` (centres undefined): the cytotoxicity at 10 µM was found to be 29.7%.

In the case of `COc1cccc(S(=O)(=O)NC(=O)CC2CCCC2)c1`, the cytotoxicity at 10 µM was determined as 3.13%.

For the molecule `CC(=O)c1c(F)cccc1NCC(O)C(C)(C)C` (centres undefined), the cytotoxicity at 10 µM came out at 18.7%.

As for `O=S1(=O)CCN2C(=N1)Oc1ccc(Cl)cc12`, the cytotoxicity at 10 µM was determined as 13.7%.

Take `CCN1CC2(CC1=O)CN(C(=O)NC(C)C)CCN(C(=O)C(C)C)C2` (centres undefined): the cytotoxicity at 10 µM was 0.508%.

With `CCC(C)(C)C(=O)N1C[C@@H]2C[C@@H](c3nnc(C)[nH]3)O[C@@H]2C1`, the cytotoxicity at 10 µM is 4.79%.

With `Cc1ccc2c(n1)N(Cc1cccnc1)CCN(Cc1cnn(C)c1)C2`, the cytotoxicity at 10 µM turned out to be 9.12%.

Consider `Cc1noc(C)c1C(=O)N1CC[C@H]2C[C@@H](c3ccncn3)O[C@@H]2C1`, for which the cytotoxicity at 10 µM was -2.16%.

`COc1ccc(C2(C(=O)N3CC[C@@]4(O)CCNC[C@H]4C3)CCCC2)cc1`: the cytotoxicity at 10 µM is 6.03%.

Turning to `CCc1nc(C)c(CN2CCN(c3ncnc4scc(C)c34)CC2)[nH]1`, the cytotoxicity at 10 µM is 16.4%.

`Cc1nc(C(C)C)sc1CNC(=O)CCCN1CCCCC1`: the cytotoxicity at 10 µM is -13.8%.

Consider `O=C(O)C1(Oc2ccccc2F)CCN(C/C=C/c2ccco2)CC1`, for which the cytotoxicity at 10 µM was -6.49%.

Turning to `CCOCC(=O)NC(C)c1cc(C)ccc1C` (centres undefined), the cytotoxicity at 10 µM was 5.6%.

With `Cn1cc(CN2CCCC(CCc3c(F)cccc3F)C2)cn1` (centres undefined), the cytotoxicity at 10 µM is -7.55%.

As to `CC(C)[C@@H]1CN(S(=O)(=O)c2cccc(C(=O)O)c2)C[C@H]1N(C)C`, the cytotoxicity at 10 µM is -39.1%.

With `O=C(c1cc(COc2ccc3c(c2)OCO3)[nH]n1)N1CCCCO1`, the cytotoxicity at 10 µM is -2.47%.

For the molecule `NC(=O)c1ccc(N2CCN(Cc3c(Cl)cncc3Cl)CC2)nc1`, the cytotoxicity at 10 µM was determined as 10.6%.

Turning to `CCN1CC2(CCN(C(=O)C(C)Oc3ccc(F)cc3Cl)CC2)CC1=O` (centres undefined), the cytotoxicity at 10 µM is -2.98%.

`Cc1cnc(N2CC[C@@]3(O)CCCC[C@H]3C2)nc1-c1ccnn1C`: the cytotoxicity at 10 µM was found to be 0.276%.

With `CC(C)Cc1nc(CCn2ccc(=O)[nH]c2=O)n(-c2ccccn2)n1`, the cytotoxicity at 10 µM is -5.41%.

Regarding `Cc1nc(C)n(CC2CN(CC(=O)NC3CCCC3)CCO2)n1` (centres undefined), the cytotoxicity at 10 µM was -4.83%.

Take `Cc1nc(C)n(CC2CCCCN2Cc2cnc(C)s2)n1` (centres undefined): the cytotoxicity at 10 µM was -2.66%.

For the molecule `Cc1cnn(C2CCCN(C(=O)c3ccc(-n4cccn4)nc3)C2)c1` (centres undefined), the cytotoxicity at 10 µM is -6.12%.

With `COc1c(CNC2CCN(c3ncccn3)CC2)c(C)nn1C`, the cytotoxicity at 10 µM is -1.66%.

`O=C(CCOc1ccc(F)cc1)N1CCCC1Cn1cccn1` (centres undefined): the cytotoxicity at 10 µM is -2.7%.

With `c1cnnc(N2CCCC2CNCc2nc(-c3ccco3)no2)c1` (centres undefined), the cytotoxicity at 10 µM was -10.2%.

Regarding `CCc1ccsc1C(=O)N1CCCN(Cc2nccn2CC)CC1`, the cytotoxicity at 10 µM came out at 1.84%.

As for `c1cnnc(N2CCCC(NCc3ccncc3)C2)c1` (centres undefined), the cytotoxicity at 10 µM is -5.39%.

As for `Cn1cnnc1C1CCCN(C(=O)c2ccc3c(c2)OCCO3)C1` (centres undefined), the cytotoxicity at 10 µM was -11%.

For `Cc1ccsc1C(=O)NCCCn1nc2ccccn2c1=O`, the cytotoxicity at 10 µM was -1.1%.

Turning to `c1ccc2oc(CCCN3CCCC3Cn3cncn3)nc2c1` (centres undefined), the cytotoxicity at 10 µM is -1.42%.

Regarding `CCN(CC)C(C(=O)NCc1ccc(N2CCCC2)nc1)C(C)C` (centres undefined), the cytotoxicity at 10 µM was -8.08%.

Turning to `O=C(CCN1CCCC1c1cccs1)N1CCc2sccc2C1` (centres undefined), the cytotoxicity at 10 µM is -0.636%.

Turning to `Cc1ccc(C(=O)N2CCC3(CC2)CC(c2ccccc2)C(=O)N3)cn1` (centres undefined), the cytotoxicity at 10 µM is -7.42%.

As to `CN1CCC2(CCN(c3ncc(F)cn3)CC2)C1=O`, the cytotoxicity at 10 µM came out at 0.411%.

With `O=C(Cc1cccs1)N1CC[C@H]2[C@@H]1CCC(=O)N2c1cccnc1`, the cytotoxicity at 10 µM worked out at 3.94%.

`COc1ccc(CN2CCC3(CC2)NC(=O)CC3c2ccncc2)cc1` (centres undefined): the cytotoxicity at 10 µM stood at 5.97%.
